High-throughput results from PubChem BioAssay.
In the library only some 3.5% were active in any assay of this set; here they are far more common.
MrgX1 ag = agonists of human MrgX1 receptor, primary screen, HEK293 cells, Fluo-4 calcium flux | Mas-related G-protein coupled receptor member X1 (Homo sapiens), Q96LB2 | Fluo-4 calcium fluorescence, agonist mode; stronger effect = higher value | B-score at 10 µM | 0.44% of 310,000 active | AID 588627, 2011;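 active = calcium response B-score plate-corrected fluorescence ratio at least 3 library SD, with starting fluorescence B-score inside 5 SD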
Target sequence (Q96LB2 whole entry, looked up): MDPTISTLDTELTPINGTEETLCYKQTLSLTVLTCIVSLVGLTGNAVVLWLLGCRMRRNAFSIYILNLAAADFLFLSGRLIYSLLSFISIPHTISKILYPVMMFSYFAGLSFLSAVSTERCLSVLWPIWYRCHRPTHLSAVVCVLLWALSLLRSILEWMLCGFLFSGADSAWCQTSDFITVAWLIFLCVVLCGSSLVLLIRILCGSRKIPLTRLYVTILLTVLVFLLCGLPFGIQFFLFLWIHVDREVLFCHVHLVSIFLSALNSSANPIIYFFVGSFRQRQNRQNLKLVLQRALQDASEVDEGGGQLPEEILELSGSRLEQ
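Material: MrgX1-expressing HEK293 cells / Dosing: compound as first of three additions / Incubation: overnight seeding, then 1 h dark dye loading / Signal: Fluo-4 NW calcium fluorescence / Evaluation: B-scored fluorescence response ratio / Benchmarks: positive and negative control wells on each plate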
RGS4 act = RGS4 potentiators or activators, primary screen, cell-based, HEK293 M3R inducible RGS4, calcium flux | 0.92% of 310,000 active | B-score at 10 µM | carbachol calcium flux Fluo4; stronger effect = lower value;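 active = B-score of the integrated calcium signal more than 4 SD below the library mean, with starting fluorescence not abnormally high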;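 also: negative B-score means reduced calcium response which marks RGS4 activation or potentiation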
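Assay system: HEK293 FlpIn-TREx cells, stable M3R, doxycycline-inducible RGS4 / Probe or stimulus: carbachol, ECmax concentration / Times: overnight RGS4 induction, 30 min dye load 37 °C, 20 min compound RT / Signal: kinetic calcium fluorescence imaging with Fluo4-AM dye, 2 µM / Measure: Agonist-evoked peak-minus-minimum fluorescence over baseline, integrated ratio, B score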
RGS4 block = RGS4 inhibitors, primary screen, cell-based, HEK293 M3R inducible RGS4, calcium flux | Regulator of G-protein signaling 4 (Homo sapiens), P49798 | Fluo-4 calcium flux; stronger effect = higher value; triggered by carbachol at its EC20 | B-score at 10 µM | 0.45% of 310,000 active | AID 463165, 2010;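 active = B-score, a plate-corrected calcium signal, over three deviations above library mean, with baseline fluorescence within five deviations of library mean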;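 also: RGS4 expression induced by doxycycline in cells with stable M3 receptor; B-score is computed from the integrated fluorescence ratio over baseline after carbachol; higher B-score means a larger calcium signal and so more RGS4 inhibition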
Target sequence (P49798 whole entry, looked up): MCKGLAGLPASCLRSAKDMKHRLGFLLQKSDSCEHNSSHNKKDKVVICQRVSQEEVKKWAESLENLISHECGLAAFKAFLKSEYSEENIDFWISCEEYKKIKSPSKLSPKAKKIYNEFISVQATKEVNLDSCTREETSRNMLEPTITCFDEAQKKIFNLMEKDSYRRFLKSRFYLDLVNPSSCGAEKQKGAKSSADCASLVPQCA
MrgX1 allo act = positive allosteric modulators of MrgX1, primary screen, HEK293 cells, Fluo-4 calcium flux. Mas-related G-protein coupled receptor member X1 (Homo sapiens), Q96LB2. FDSS; stronger effect = higher value. B-score at 10 µM. 0.63% of 310,000 active;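 active = plate-corrected calcium response at least 3 library SD above typical, normal starting fluorescence, not activating the receptor alone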;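 also: compound read alongside a low EC10 to EC30 dose of BAM8-22 agonist; peak minus trough fluorescence over baseline measured at the second addition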
MrgX1 antag = antagonists of human MrgX1 receptor, primary screen, HEK293 cells, Fluo-4 calcium flux; AID 588676, 2011; Mas-related G-protein coupled receptor member X1 (Homo sapiens), Q96LB2; BAM8-22 antagonism; stronger effect = lower value; B-score at 10 µM; 1.3% of 310,000 active;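 active = calcium-response B-score plate-corrected more than 3 library SD below zero, starting fluorescence within 5 deviations, no agonist response on first addition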;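 also: peak minus trough fluorescence over baseline after final BAM8-22 challenge near maximal dose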
MrgX1 allo conf = MrgX1 positive allosteric modulators, duplicate retest, confirmation, HEK293 cells, Fluo-4 calcium flux. shares compounds with MrgX1 allo act. 13% of 1,200 active. Fluo-4 calcium fluorescence, FDSS. activation (ratio percentage), % at 10 µM;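 active = ratio at least 3 SD above the weak peptide control, stable starting fluorescence, no direct agonism earlier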;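 also: compound followed by low BAM8-22 agonist challenge near EC20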
HEK293 Ca flux = nonspecific calcium signal in parental HEK293, confirmation, counter-screen for MrgX1 antagonist project, parental HEK293 cells, Fluo-4 calcium flux; shares compounds with MrgX1 antag; Fluo-4 calcium fluorescence, FDSS; fluorescence ratio F(max-min)/F0 at 10 µM; 2% of 4,000 active;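 active = duplicate-averaged calcium fluorescence ratio at least three times the standard deviation of buffer wells, a nonspecific response in parental cells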
HEK293 Ca counter = calcium response in parental HEK293 cells, primary screen, counter-screen for MrgX1 allosteric activator project, cell-based, Fluo-4 calcium flux, duplicate. Fluo-4 fluorescence ratio; stronger effect = higher value. 0.4% of 4,000 active. fluorescence ratio F(max-min)/F0 at 10 µM. shares compounds with MrgX1 antag;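 active = calcium fluorescence ratio, averaged over duplicates, at least 3 SD of the buffer-well ratio, meaning a nonspecific response in receptor-free cells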;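 also: untransfected parental HEK293 lacking MrgX1 used as counterscreen for MrgX1 allosteric activators; fluorescence change taken during the second addition on a kinetic imager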
HEK293 Ca cntr2 = calcium response in parental HEK293 cells, primary screen, counter-screen for MrgX1 agonist project, cell-based, Fluo-4 calcium flux, duplicate, agonist mode. shares compounds with MrgX1 antag. Fluo-4 calcium fluorescence (FDSS); stronger effect = higher value. fluorescence ratio F(max-min)/F0 at 10 µM. 8.7% of 4,000 active. AID 624115, 2012;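 active = calcium fluorescence ratio at least three times the spread of buffer wells, meaning a non-specific response in parental cells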
An asterisk follows results filed as active; i = inactive; · = not tested or not shown.

SMILES | MrgX1 ag | RGS4 act | RGS4 block | MrgX1 allo act | MrgX1 antag | MrgX1 allo conf | HEK293 Ca flux | HEK293 Ca counter | HEK293 Ca cntr2
COc1ccc(CC(=O)N/N=C/c2cccnc2)cc1OC | i | i | i | i | i | · | · | · | ·
CCOC(=O)CSc1nc(Nc2ccc3c(c2)OCO3)c2ccccc2n1 | i | i | i | i | i | · | · | · | ·
COc1ccc(N2CC(C(=O)Nc3nc4ccc(F)cc4s3)CC2=O)c(OC)c1 (stereo not given) | i | i | i | i | i | · | · | · | ·
CC(=O)Nc1ccc(NC(=O)[C@@H](NC(=O)c2ccccc2F)C(C)C)cc1 | i | i | i | i | i | · | · | · | ·
O=C(NCC(O)c1ccc2ccccc2c1)c1c(F)cccc1F (stereo not given) | i | i | i | i | i | · | · | · | ·
COc1cc(OC)c(C(=O)NCCCn2ccnc2)cc1OC | i | i | i | 6.5* | i | i | i | i | i
O=C(NC(=S)N1CCOCC1)c1cc2ccccc2o1 | i | i | i | i | i | · | · | · | ·
OC[C@H]1O[C@@H](n2cnc3c(NC4CCCC4)nc(Cl)nc32)[C@H](O)[C@@H]1O | i | · | · | i | i | · | · | · | ·
Cc1[nH]c2ccc(Br)cc2c(=O)c1CN1CCCCCC1 | i | i | i | i | i | · | · | · | ·
OC[C@H]1O[C@@H](n2cnc3c(Nc4ccccc4)ncnc32)[C@H](O)[C@@H]1O | i | i | i | 7.07* | i | i | i | i | i
O=C(NCc1ccccc1)c1onc(CS(=O)(=O)c2ccccn2)c1C(=O)NCc1ccccc1 | i | i | i | i | i | · | · | · | ·
Cc1cc(Cl)ccc1NC(=S)NCC(O)c1ccccc1 (stereo not given) | i | i | i | 22.3* | i | i | i | i | i
Cc1c(CC(=O)O)c(=O)oc2c(C)c(OCc3c(F)cccc3Cl)ccc12 | i | i | i | 13* | i | i | i | i | i
COc1ccc(Nc2cc(C)c3ccccc3n2)cc1 | i | i | i | 15.6* | i | 17.9%* | i | i | i
CCCCC(=O)NC(=S)Nc1c(C)cc(Br)cc1C | i | i | i | 9.27* | i | i | i | i | i
O=C1CCC2=C(CCCC2=O)N1 | i | i | i | 10* | i | i | i | i | i
Cc1ccc(C(=O)NCc2ccco2)cc1[N+](=O)[O-] | i | i | i | i | i | · | · | · | ·
COc1ccc(/C=C2/C(=N)N3C(=NC2=O)Sc2cc(S(C)(=O)=O)ccc23)cc1OC | i | i | i | 37.1* | i | 17.4%* | i | i | i
COc1nc(N)nc(NC23CC4CC(CC(C4)C2)C3)n1 | i | i | i | 14.9* | i | 22.1%* | i | i | i
